Data: article PMC3767132 (Organic & biomolecular chemistry, 2012)
Where two headings read alike, the source gives them in different places.

Assays:
[1] = molecular target: hMetAP2 (Homo sapiens, UniProt P50579); assay: human MetAP2 enzyme assay; format: biochemical; settings: for b = bottom value in the dose-response curve, hMetAP2: noted only when above 15%; for inhibition at 10 µM: read-out: inhibition of MetAP2 activity in HTS
[2] = system: HUVEC; assay: HUVEC proliferation assay using [3H]-thymidine incorporation; format: cell-based, human
[3] = molecular target: hMetAP1 (Homo sapiens, UniProt P53582); assay: human MetAP1 enzyme assay; format: biochemical; settings: for b = bottom value in the dose-response curve, hMetAP1: noted only when above 15%
[4] = system: HUVEC; assay: HUVEC cell-viability assay using calcein-AM; format: cell-based, human; settings: Homo sapiens, HUVEC, read-out: IC50 Calcein-AM HUVEC
[5] = system: Jurkat-T; assay: Jurkat T proliferation assay, 3H-T uptake; format: cell-based; settings: Homo sapiens, Jurkat, read-out: IC50 3H-T Uptake Jurkat-T
[6] = system: SIRT1; assay: Immunoblot of Ac-p53; format: cell-based, human; settings: for Immunoblot Ac-p53: compound treated HUVEC lysates, 24 h, signal relative to DMSO = 1.0; for effect on the levels of Ac-p53: up to 10 μM, data not shown
How it was run: (§1)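 HUVEC were exposed to test compound for 24 h, typically at 5 μM (some up to 10 μM), with DMSO as negative control. Lysates were immunoblotted for Met-14-3-3γ, 14-3-3γ, Ac-p53 and total p53. Band densities were taken as Met-14-3-3γ/14-3-3γ and Ac-p53/p53 per lane, relative to DMSO = 1.0. Ac-p53 was scored −(<2.0), +(2.0–7.0), ++(7.1–11.6), +++(>11.6).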

[7] = system: HFF; assay: HFF cell-viability assay using calcein-AM; format: cell-based, human; settings: for IC50: Homo sapiens, HFF, read-out: IC50 Calcein-AM HFF
[8] = system: HeLa; assay: HeLa proliferation assay, 3H-T uptake; format: cell-based; settings: Homo sapiens, HeLa, read-out: IC50 3H-T Uptake HeLa
[9] = system: MetAP; assay: Immunoblot of Met-14-3-3γ; format: cell-based, human; settings: for Immunoblot Met-14-3-3γ: compound treated HUVEC lysates, 24 h, signal relative to DMSO = 1.0; for effect on the levels of Met-14-3-3γ: up to 10 μM, HUVEC, data not shown
How it was run: as §1

[10] = Homo sapiens, HUVEC, read-out: IC50 HUVEC
[11] = IC50 hMetAP1, enzyme assay, 10 μM Co2+
[12] = Homo sapiens, HUVEC, read-out: IC50 HUVEC, proliferation, 3H-T uptake
[13] = read-out: IC50 hMetAP2, enzyme assay, 10 μM Mn2+
[14] = read-out: IC50 HUVEC, proliferation, 3H-T uptake
[15] = read-out: IC50 hMetAP1, enzyme assay, 10 μM Co2+

Chain of hMetAP2 (P50579 whole entry): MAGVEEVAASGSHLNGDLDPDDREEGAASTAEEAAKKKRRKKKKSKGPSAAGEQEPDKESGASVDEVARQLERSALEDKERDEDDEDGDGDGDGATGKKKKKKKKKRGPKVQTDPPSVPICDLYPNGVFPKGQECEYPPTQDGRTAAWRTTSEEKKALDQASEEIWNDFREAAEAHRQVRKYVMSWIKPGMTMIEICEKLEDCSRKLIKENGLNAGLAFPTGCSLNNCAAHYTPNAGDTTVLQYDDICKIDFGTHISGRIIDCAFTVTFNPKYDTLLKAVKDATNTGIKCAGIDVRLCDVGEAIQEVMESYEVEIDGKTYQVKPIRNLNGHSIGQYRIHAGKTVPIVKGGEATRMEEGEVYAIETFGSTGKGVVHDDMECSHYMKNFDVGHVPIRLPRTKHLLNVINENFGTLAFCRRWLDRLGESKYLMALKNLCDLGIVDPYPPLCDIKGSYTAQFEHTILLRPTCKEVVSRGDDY

| IC50 [1] [µM] | IC50 [3, 11] [µM] | IC50 [1, 13] [µM] | IC50 [3, 15] [µM] | Structure (SMILES) | IC50 [2, 10] [µM] | IC50 [2, 14] [µM] | other results |
| --- | --- | --- | --- | --- | --- | --- | --- |
| > 40 | > 40 | – | – | O=C(Nc1ccc(O)c2ncccc12)N1CCOCC1 [Entry 42, N-(8-Hydroxyquinolin-5-yl)morpholine-4-carboxamide] | 1.88 ± 0.3 | – | – |
| > 40 | > 40 | – | – | CCCCCCN(CCCCCC)c1ccc(O)c2ncccc12 [Entry 36, 5-(N,N-Di-n-hexyl)amino-8-hydroxyquinoline] | 0.789 ± 0.21 | – | – |
| 2.39 ± 0.31 | > 15 | – | – | Oc1c(I)cc(Cl)c2cccnc12 [Entry 7, Clioquinol, reference compound] | 2.42 ± 0.5 | – | IC50 ([3]; IC50 MetAP1 with Co2+, Co2+ metalloform, data not shown): > 50 µM |
| > 40 | > 40 | – | – | CCCCCC(=O)Nc1ccc(O)c2ncccc12 [Entry 39, N-(8-Hydroxyquinolin-5-yl)hexanamide] | 8.45 ± 0.91 | – | – |
| > 15 | > 15 | – | – | C=CCOc1c(Cl)cc(Cl)c2cccnc12 [Entry 28, 8-(Allyloxy)-5,7-dichloroquinoline] | 2.32 ± 0.23 | – | – |
| > 40 | > 40 | – | – | CC(C)S(=O)(=O)Nc1ccc(O)c2ncccc12 [Entry 41, N-(8-Hydroxyquinolin-5-yl)propane-2-sulfonamide] | 12.9 ± 0.13 | – | – |
| > 40 | 1.46 ± 0.3 | – | – | COc1ccc(CN(Cc2ccc(OC)cc2)c2ccc(O)c3ncccc23)cc1 [Entry 37, 5-(N,N-Di[(4-methoxy)benzyl])amino-8-hydroxyquinoline] | 0.551 ± 0.08 | – | b = bottom value in the dose-response curve, hMetAP1 [3]: 32% |
| – | – | – | – | Oc1ccc(Cl)c2cccnc12 [Entry 4, Cloxyquin, reference compound] | 1.41 ± 0.1 | – | – |
| – | – | > 15 | > 15 | Oc1c(Br)cc(Br)c2cccnc12 [Entry 10] | – | 2.53 ± 0.71 | – |
| > 15 | > 15 | – | – | C=CCOc1cccc2ccc(C#N)nc12 [Entry 30, 8-(Allyloxy)quinoline-2-carbonitrile] | > 50 | – | – |
| > 15 | 6.97 ± 0.25 | – | – | Cc1ccc(S(=O)(=O)Nc2cccc3cccnc23)cc1 [Entry 32, 8-quinolinyl p-toluenesulfonamide] | 0.308 ± 0.04 | – | IC50 [4]: 1.47 ± 0.2 µM; IC50 [5]: 0.79 ± 0.08 µM; Immunoblot Ac-p53 [6]: − (−, <2.0); effect on the levels of Ac-p53 ([6]; HUVEC): no effect; b = bottom value of the curve, Calcein-AM HFF [7]: 21%; IC50 [7]: 0.909 ± 0.12 µM; IC50 [8]: 1.12 ± 0.2 µM; Immunoblot Met-14-3-3γ [9]: − (−, >1.5); effect on the levels of Met-14-3-3γ [9]: no effect; b = bottom value in the dose-response curve, hMetAP1 [3]: 21% |
| – | – | – | – | Oc1cccc2cccnc12 [Entry 1, 8-hydroxyquinoline] | 6.21 ± 1.1 | – | IC50 ([3]; IC50 hMetAP1): > 15 µM |
| – | – | > 15 | > 15 | OCCOc1ccc(Cl)c2cccnc12 [Entry 29] | – | 2.4 ± 0.3 | – |
| 20.1 | 7.21 ± 1.3 | – | – | CCN(CC)c1ccc(O)c2ncccc12 [Entry 35, 5-(N,N-Diethyl)amino-8-hydroxyquinoline] | 0.329 ± 0.17 | – | b = bottom value in the dose-response curve, hMetAP2 [1]: 25%; b = bottom value in the dose-response curve, hMetAP1 [3]: 29% |
| – | – | > 15 | > 15 | Cc1ccc2cccc(O)c2n1 [Entry 2] | – | 2.7 ± 0.61 | – |
| – | – | > 40 | > 40 | CC(=O)Nc1ccc(O)c2ncccc12 [Entry 38] | – | 10.2 ± 1.1 | b = bottom value in the dose-response curve, HUVEC ([2]; 3H-T uptake, noted only when above 15%): 28% |
| – | – | > 15 | – | O=S(=O)(O)c1ccc(O)c2ncccc12 [Entry 6] | – | > 50 | – |

| IC50 [1] [µM] | IC50 [3, 11] [µM] | IC50 [1, 13] [µM] | IC50 [3, 15] [µM] | Structure (SMILES) | IC50 [2, 10] [µM] | IC50 [2, 14] [µM] | other results |
| --- | --- | --- | --- | --- | --- | --- | --- |
| – | – | > 15 | > 15 | N#Cc1ccc2cccc(O)c2n1 [Entry 3] | – | > 50 | – |
| – | – | > 15 | > 15 | Oc1c(Cl)cc(Cl)c2cccnc12 [Entry 9] | – | 3.64 ± 0.53 | – |
| – | – | > 15 | 17.3 ± 1.7 | Cc1ccc2c([N+](=O)[O-])cc([N+](=O)[O-])c(O)c2n1 [Entry 43] | – | 15.7 ± 1.3 | – |
| – | – | > 15 | > 40 | Nc1cc(Cl)c2cccnc2c1O [Entry 45] | – | 0.273 ± 0.07 | Immunoblot Ac-p53 [6]: − (−, <2.0); effect on the levels of Ac-p53 ([6]; HUVEC): no effect; Immunoblot Met-14-3-3γ [9]: − (−, >1.5); effect on the levels of Met-14-3-3γ [9]: no effect |
| > 50 | > 15 | – | – | C=CCOc1ccc(Cl)c2cccnc12 [Entry 27, 5-chloro-8-allyloxyquinoline] | > 50 | – | inhibition at 10 µM [1]: > 90% |
| > 15 | > 15 | – | – | COc1ccc(N2CCN(Cc3cc(Cl)c4cccnc4c3O)CC2)cc1 [Entry 17, 5-Chloro-7-((4-(4-methoxyphenyl)piperazin-1-yl)methyl)-quinolin-8-ol] | 1.46 ± 0.33 | – | level of Ac-p53 compared to DMSO treated cells ([6]; 10 μM, HUVEC): did increase; Immunoblot Ac-p53 [6]: + (+, 2.0–7.0); Immunoblot Met-14-3-3γ [9]: − (−, >1.5) |
| > 15 | 21 | – | – | Cc1ccc(S(=O)(=O)Nc2ccc([N+](=O)[O-])c3cccnc23)cc1 [Entry 55, 4-methyl-N-(5-nitroquinolin-8-yl)benzene-sulfonamide] | 0.305 ± 0.07 | – | IC50 [4]: 1.46 ± 0.21 µM; IC50 [5]: 0.82 ± 0.15 µM; Immunoblot Ac-p53 [6]: − (−, <2.0); effect on the levels of Ac-p53 ([6]; HUVEC): no effect; b = bottom value of the curve, Calcein-AM HFF [7]: 21%; IC50 [7]: 0.783 ± 0.11 µM; IC50 [8]: 1.03 ± 0.2 µM; Immunoblot Met-14-3-3γ [9]: − (−, >1.5); effect on the levels of Met-14-3-3γ [9]: no effect; b = bottom value in the dose-response curve, hMetAP1 [3]: 19% |
| – | – | > 15 | > 50 | Oc1c(CN2CCOCC2)ccc2cccnc12 [Entry 12] | – | > 20 | – |
| 0.434 ± 0.1 | > 15 | – | – | CC(C)(C)C(=O)Oc1ccc([N+](=O)[O-])c2cccnc12 [Entry 46, 5-nitroquinolin-8-yl pivalate] | – | – | Immunoblot Ac-p53 [6]: ++ (++, 7.1–11.6); Immunoblot Met-14-3-3γ [9]: + (+, ≥1.5) |
| 1.06 ± 0.5 | > 15 | – | – | NC(=O)COc1ccc([N+](=O)[O-])c2cccnc12 [Entry 50, 2-(5-nitroquinolin-8-yloxy)acetamide] | 6.3 ± 1.4 | – | – |
| – | – | > 15 | > 15 | O=[N+]([O-])c1cc(Cl)c2cccnc2c1O [Entry 44] | – | 7.73 ± 0.77 | – |
| – | – | > 15 | > 15 | Oc1c(I)cc(I)c2cccnc12 [Entry 11] | – | 2.62 ± 0.08 | – |
| 2.75 ± 0.4 | > 50 | – | – | Oc1c(C(Nc2nccs2)c2ccco2)cc(Cl)c2cccnc12 (stereo not shown) [Entry 19, 5-Chloro-7-(furan-2-yl(thiazole-2-ylamino)methyl)quinolin-8-ol] | 2.53 ± 0.13 | – | – |
| – | – | > 15 | > 15 | Oc1c(Br)cc(Cl)c2cccnc12 [Entry 8] | – | 2.21 ± 0.6 | – |
| > 15 | > 15 | – | – | CCOC(=O)COc1ccc([N+](=O)[O-])c2cccnc12 [Entry 49, ethyl 2-(5-nitroquinolin-8-yloxy)acetate] | 7.3 ± 0.81 | – | – |
| – | 14 | – | – | Oc1c(C(c2ccccc2)N2CCOCC2)cc(Cl)c2cccnc12 (stereo not shown) [Entry 18, 5-Chloro-7-(morpholino(phenyl)methyl)quinolin-8-ol] | 1.92 ± 0.6 | – | IC50 [4]: 3.55 ± 0.9 µM; b = bottom value of the curve, Calcein-AM HFF [7]: 18%; IC50 [7]: 3.66 ± 0.7 µM |

| Structure (SMILES) | IC50 [1] [µM] | IC50 [3, 11] [µM] | IC50 [1, 13] [µM] | IC50 [3, 15] [µM] | IC50 [2, 10] [µM] | IC50 [2, 14] [µM] | other results |
| --- | --- | --- | --- | --- | --- | --- | --- |
| CCOP(=O)(OCC)Oc1ccc(Cl)c2cccnc12 [Entry 26, 5-chloroquinolin-8-yl diethyl phosphate] | > 15 | > 15 | – | – | > 50 | – | – |
| O=C(Nc1ccc(F)cc1)Oc1c(Cl)cc(Cl)c2cccnc12 [Entry 25, 5,7-Dichloroquinolin-8-yl 4-fluorophenylcarbamate] | > 15 | > 15 | – | – | – | – | IC50 [2, 12]: 3.58 ± 0.9 µM |
| O=C(Nc1ccccc1)Oc1ccc(Cl)c2cccnc12 [Entry 22, 5-chloroquinolin-8-yl phenylcarbamate] | 5.26 ± 0.6 | > 15 | – | – | – | 1.21 ± 0.51 | b = bottom value in the dose-response curve, hMetAP2 [1]: 24%; inhibition at 10 µM [1]: > 90%; IC50 [2, 12]: 1.2 µM |
| O=C(Nc1cc(F)cc(F)c1)Oc1ccc(Cl)c2cccnc12 [Entry 23, 5-Chloroquinolin-8-yl 3,5-difluorophenylcarbamate] | > 15 | > 15 | – | – | – | – | IC50 [2, 12]: 2.2 ± 0.1 µM |
| Nc1cccc2cccnc12 [Entry 31, 8-aminoquinoline] | > 15 | > 15 | – | – | – | – | IC50 [2, 12]: > 50 µM |
| O=C(NCCCl)Oc1c(Cl)cc(Cl)c2cccnc12 [Entry 21, 5,7-Dichloroquinolin-8-yl 2-chloroethylcarbamate] | – | > 15 | – | – | – | – | IC50 [2, 12]: 2.62 ± 0.5 µM |
